Laboratory results published in ChEMBL document CHEMBL1268902, “9-Dihydroerythromycin ethers as motilin agonists--developing structure-activity relationships for potency and safety” (Bioorg Med Chem, 2010).
Converted amounts (≈) assume the structure as drawn.

Tests used:
[1] = Induction of contraction in rabbit smooth muscle; type: functional, tissue-based, Oryctolagus cuniculus, Muscle tissue
How it was run: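 Rabbit smooth muscle contractility assay; EC50 taken as the concentration giving 50% of maximal possible contraction.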

Streptococcus pneumoniae = test: Antibacterial activity against erythromycin-sensitive Streptococcus pneumoniae ATCC 6301; type: functional
How it was run: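 MIC determined by growth inhibition; routine screening used the highly erythromycin-sensitive strain S. pneumoniae ATCC6301.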

[2] = Induction of contraction in rabbit smooth muscle at EC90 concentration after three cycles of administration and washout measured after 4th dose; type: functional, Oryctolagus cuniculus, Muscle tissue
How it was run: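 Rabbit smooth muscle contractility; drug applied at EC90 concentration through three cycles of administration and washout, tachyphylaxis reported as % contractility response then obtained.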

hERG (KCNH2) [3] = target: T1, hERG (KCNH2) (Homo sapiens, UniProt Q12809); test: Inhibition of human ERG at 30 uM
hERG (KCNH2) [4] = target: T1, hERG (KCNH2); test: Inhibition of human ERG at 300 uM

T1 sequence (Q12809 whole entry): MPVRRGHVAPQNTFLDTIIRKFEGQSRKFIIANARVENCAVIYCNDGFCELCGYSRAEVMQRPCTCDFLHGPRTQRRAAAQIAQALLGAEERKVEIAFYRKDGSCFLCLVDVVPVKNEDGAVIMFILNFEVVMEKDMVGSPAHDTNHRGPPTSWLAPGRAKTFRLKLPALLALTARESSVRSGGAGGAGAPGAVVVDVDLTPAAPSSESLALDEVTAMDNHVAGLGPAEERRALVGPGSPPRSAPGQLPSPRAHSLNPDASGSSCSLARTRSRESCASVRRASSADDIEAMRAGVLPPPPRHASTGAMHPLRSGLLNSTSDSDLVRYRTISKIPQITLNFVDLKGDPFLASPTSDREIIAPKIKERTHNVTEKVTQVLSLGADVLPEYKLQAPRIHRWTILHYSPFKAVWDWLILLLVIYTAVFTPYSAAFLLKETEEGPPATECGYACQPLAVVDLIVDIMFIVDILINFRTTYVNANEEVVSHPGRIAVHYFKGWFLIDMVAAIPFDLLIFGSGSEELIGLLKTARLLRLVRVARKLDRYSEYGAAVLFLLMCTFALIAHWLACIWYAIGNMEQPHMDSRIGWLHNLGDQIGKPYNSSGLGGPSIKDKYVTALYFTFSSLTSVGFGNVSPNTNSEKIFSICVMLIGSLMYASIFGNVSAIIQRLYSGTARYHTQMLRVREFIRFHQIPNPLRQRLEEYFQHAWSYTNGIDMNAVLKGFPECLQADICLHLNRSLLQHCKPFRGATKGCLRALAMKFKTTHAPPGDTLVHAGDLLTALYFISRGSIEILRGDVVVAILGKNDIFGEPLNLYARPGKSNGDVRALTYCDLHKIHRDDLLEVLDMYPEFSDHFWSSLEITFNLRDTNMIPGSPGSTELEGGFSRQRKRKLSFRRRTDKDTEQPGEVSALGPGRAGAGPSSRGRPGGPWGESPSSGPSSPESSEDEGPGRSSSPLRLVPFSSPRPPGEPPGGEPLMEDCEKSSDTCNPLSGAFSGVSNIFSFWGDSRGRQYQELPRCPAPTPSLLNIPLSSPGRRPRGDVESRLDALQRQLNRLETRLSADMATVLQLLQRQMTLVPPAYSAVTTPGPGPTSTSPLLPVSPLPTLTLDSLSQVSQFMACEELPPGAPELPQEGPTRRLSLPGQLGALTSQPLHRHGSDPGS

EC50 [1] [nM] | MIC (Streptococcus pneumoniae) [µg/mL] | Structure (SMILES) | Activity [2] [%] | inhibition at 30 µM (hERG (KCNH2) [3]) [%] | inhibition at 300 µM (hERG (KCNH2) [4]) [%]
3600 | – | CC[C@H]1OC(=O)[C@H](C)[C@@H](O[C@H]2C[C@@](C)(OC)[C@@H](O)[C@H](C)O2)[C@H](C)[C@@H](O[C@@H]2O[C@H](C)C[C@H](N(C)C(C)C)[C@H]2O)[C@](C)(O)C[C@@H](C)[C@H](OCCNC(=N)N)[C@H](C)[C@@H](O)[C@]1(C)O | – | – | –
37 | 128 (≈ 135 µM) | CC[C@H]1OC(=O)[C@H](C)[C@@H](O[C@H]2C[C@@](C)(OC)[C@@H](O)[C@H](C)O2)[C@H](C)[C@@H](O[C@@H]2O[C@H](C)C[C@H](N(C)C(C)C)[C@H]2O)[C@](C)(O)C[C@@H](C)[C@H](OCCNC(=O)c2ccc3[nH]cnc3c2)[C@H](C)[C@@H](O)[C@]1(C)O | 94 | 71 | 100
100 | > 128 | CCNC(=O)NCCO[C@@H]1[C@H](C)[C@@H](O)[C@](C)(O)[C@@H](CC)OC(=O)[C@H](C)[C@@H](O[C@H]2C[C@@](C)(OC)[C@@H](O)[C@H](C)O2)[C@H](C)[C@@H](O[C@@H]2O[C@H](C)C[C@H](N(C)C(C)C)[C@H]2O)[C@](C)(O)C[C@H]1C | 88 | 20 | 57
2000 | 64 (≈ 75.4 µM) | CC[C@H]1OC(=O)[C@H](C)[C@@H](O[C@H]2C[C@@](C)(OC)[C@@H](O)[C@H](C)O2)[C@H](C)[C@@H](O[C@@H]2O[C@H](C)C[C@H](N(C)C(C)C)[C@H]2O)[C@](C)(O)C[C@@H](C)[C@H](OCCNC(C)C)[C@H](C)[C@@H](O)[C@]1(C)O | – | 40 | 93
100 | 64 (≈ 72.8 µM) | CCOC(=O)NCCO[C@@H]1[C@H](C)[C@@H](O)[C@](C)(O)[C@@H](CC)OC(=O)[C@H](C)[C@@H](O[C@H]2C[C@@](C)(OC)[C@@H](O)[C@H](C)O2)[C@H](C)[C@@H](O[C@@H]2O[C@H](C)C[C@H](N(C)C(C)C)[C@H]2O)[C@](C)(O)C[C@H]1C | – | 67 | 100
220 | > 120 | CCNC(=S)NCCO[C@@H]1[C@H](C)[C@@H](O)[C@](C)(O)[C@@H](CC)OC(=O)[C@H](C)[C@@H](O[C@H]2C[C@@](C)(OC)[C@@H](O)[C@H](C)O2)[C@H](C)[C@@H](O[C@@H]2O[C@H](C)C[C@H](N(C)C(C)C)[C@H]2O)[C@](C)(O)C[C@H]1C | – | 36 | 88
7 | – | CC[C@H]1OC(=O)[C@H](C)[C@@H](O[C@H]2C[C@@](C)(OC)CC(C)O2)[C@H](C)[C@@H](O[C@@H]2O[C@H](C)C[C@H](N(C)CC)[C@H]2O)C2(C)CC(C)=C(O2)[C@H](C)[C@@H](O)[C@H]1C (single isomer, unassigned) | 22 | – | –
240 | > 128 | CC[C@H]1OC(=O)[C@H](C)[C@@H](O[C@H]2C[C@@](C)(OC)[C@@H](O)[C@H](C)O2)[C@H](C)[C@@H](O[C@@H]2O[C@H](C)C[C@H](N(C)C(C)C)[C@H]2O)[C@](C)(O)C[C@@H](C)[C@H](OCCNS(C)(=O)=O)[C@H](C)[C@@H](O)[C@]1(C)O | 94 | 12 | 79
48 | > 128 | CC[C@H]1OC(=O)[C@H](C)[C@@H](O[C@H]2C[C@@](C)(OC)[C@@H](O)[C@H](C)O2)[C@H](C)[C@@H](O[C@@H]2O[C@H](C)C[C@H](N(C)C(C)C)[C@H]2O)[C@](C)(O)C[C@@H](C)[C@H](OCCNC(C)=O)[C@H](C)[C@@H](O)[C@]1(C)O | 94 | 47 | 73
480 | 128 (≈ 146 µM) | CC[C@H]1OC(=O)[C@H](C)[C@@H](O[C@H]2C[C@@](C)(OC)[C@@H](O)[C@H](C)O2)[C@H](C)[C@@H](O[C@@H]2O[C@H](C)C[C@H](N(C)C(C)C)[C@H]2O)[C@](C)(O)C[C@@H](C)[C@H](OCc2csc(C)n2)[C@H](C)[C@@H](O)[C@]1(C)O | – | 63 | 100
11 | – | CC[C@H]1OC(=O)[C@H](C)[C@@H](O[C@H]2C[C@@](C)(OC)C[C@H](C)O2)[C@H](C)[C@@H](O[C@@H]2O[C@H](C)C[C@H](N(C)C(C)C)[C@H]2O)[C@]2(C)CC(C)=C(O2)[C@H](C)C(=O)[C@]1(C)OC | 9 | 84 | 100
260 | – | CC[C@H]1OC(=O)[C@H](C)[C@@H](O[C@H]2C[C@@](C)(OC)[C@@H](O)[C@H](C)O2)[C@H](C)[C@@H](O[C@@H]2O[C@H](C)C[C@H](N(C)C(C)C)[C@H]2O)[C@](C)(O)C[C@@H](C)[C@H](O)[C@H](C)[C@@H](O)[C@]1(C)O [3 9-DIHYDRO-N-DESMETHYL-N-ISOPROPYLERYTHROMYCIN A] | 85 | – | –
54 | 128 (≈ 151 µM) | CC[C@H]1OC(=O)[C@H](C)[C@@H](O[C@H]2C[C@@](C)(OC)[C@@H](O)[C@H](C)O2)[C@H](C)[C@@H](O[C@@H]2O[C@H](C)C[C@H](N(C)C(C)C)[C@H]2O)[C@](C)(O)C[C@@H](C)[C@H](OCc2nc[nH]n2)[C@H](C)[C@@H](O)[C@]1(C)O | 97 | 8 | 40
130 | 128 (≈ 148 µM) | CC[C@H]1OC(=O)[C@H](C)[C@@H](O[C@H]2C[C@@](C)(OC)[C@@H](O)[C@H](C)O2)[C@H](C)[C@@H](O[C@@H]2O[C@H](C)C[C@H](N(C)C(C)C)[C@H]2O)[C@](C)(O)C[C@@H](C)[C@H](OCCNC(=O)OC)[C@H](C)[C@@H](O)[C@]1(C)O | – | 40 | 95
31 | > 128 | CC[C@H]1OC(=O)[C@H](C)[C@@H](O[C@H]2C[C@@](C)(OC)[C@@H](O)[C@H](C)O2)[C@H](C)[C@@H](O[C@@H]2O[C@H](C)C[C@H](N(C)C(C)C)[C@H]2O)[C@](C)(O)C[C@@H](C)[C@H](OCCNC=O)[C@H](C)[C@@H](O)[C@]1(C)O | 100 | 8 | 47
63 | – | CC[C@H]1OC(=O)[C@H](C)[C@@H](O[C@H]2C[C@@](C)(OC)[C@@H](O)[C@H](C)O2)[C@H](C)[C@@H](O[C@@H]2O[C@H](C)C[C@H](N(C)C(C)C)[C@H]2O)[C@](C)(O)C[C@@H](C)[C@H](OCc2c[nH]cn2)[C@H](C)[C@@H](O)[C@]1(C)O | – | 48 | 98
2300 | 128 (≈ 159 µM) | CC[C@H]1OC(=O)[C@H](C)[C@@H](O[C@H]2C[C@@](C)(OC)[C@@H](O)[C@H](C)O2)[C@H](C)[C@@H](O[C@@H]2O[C@H](C)C[C@H](N(C)C(C)C)[C@H]2O)[C@](C)(O)C[C@@H](C)[C@H](OCCN)[C@H](C)[C@@H](O)[C@]1(C)O | – | 25 | 76
110 | 128 (≈ 149 µM) | CC[C@H]1OC(=O)[C@H](C)[C@@H](O[C@H]2C[C@@](C)(OC)[C@@H](O)[C@H](C)O2)[C@H](C)[C@@H](O[C@@H]2O[C@H](C)C[C@H](N(C)C(C)C)[C@H]2O)[C@](C)(O)C[C@@H](C)[C@H](OCc2cc(C)on2)[C@H](C)[C@@H](O)[C@]1(C)O | 78 | 45 | 90
58 | 128 (≈ 153 µM) | CC[C@H]1OC(=O)[C@H](C)[C@@H](O[C@H]2C[C@@](C)(OC)[C@@H](O)[C@H](C)O2)[C@H](C)[C@@H](O[C@@H]2O[C@H](C)C[C@H](N(C)C(C)C)[C@H]2O)[C@](C)(O)C[C@@H](C)[C@H](OCC(=O)NC)[C@H](C)[C@@H](O)[C@]1(C)O | 89 | – | –
420 | 128 (≈ 150 µM) | CC[C@H]1OC(=O)[C@H](C)[C@@H](O[C@H]2C[C@@](C)(OC)[C@@H](O)[C@H](C)O2)[C@H](C)[C@@H](O[C@@H]2O[C@H](C)C[C@H](N(C)C(C)C)[C@H]2O)[C@](C)(O)C[C@@H](C)[C@H](OCc2ccncc2)[C@H](C)[C@@H](O)[C@]1(C)O | – | 68 | 100
290 | 128 (≈ 149 µM) | CC[C@H]1OC(=O)[C@H](C)[C@@H](O[C@H]2C[C@@](C)(OC)[C@@H](O)[C@H](C)O2)[C@H](C)[C@@H](O[C@@H]2O[C@H](C)C[C@H](N(C)C(C)C)[C@H]2O)[C@](C)(O)C[C@@H](C)[C@H](OCc2nccs2)[C@H](C)[C@@H](O)[C@]1(C)O | – | 61 | 100
1200 | – | CC[C@H]1OC(=O)[C@H](C)[C@@H](O[C@H]2C[C@@](C)(OC)[C@@H](O)[C@H](C)O2)[C@H](C)[C@@H](O[C@@H]2O[C@H](C)C[C@H](N(C)C)[C@H]2O)[C@](C)(O)C[C@@H](C)C(=O)[C@H](C)[C@@H](O)[C@]1(C)O [ERYTHROMYCIN] | 97 | – | –
210 | 128 (≈ 141 µM) | CCCNC(=S)NCCO[C@@H]1[C@H](C)[C@@H](O)[C@](C)(O)[C@@H](CC)OC(=O)[C@H](C)[C@@H](O[C@H]2C[C@@](C)(OC)[C@@H](O)[C@H](C)O2)[C@H](C)[C@@H](O[C@@H]2O[C@H](C)C[C@H](N(C)C(C)C)[C@H]2O)[C@](C)(O)C[C@H]1C | – | 53 | 100
